In brackets after ≈: the same amount, converted by molar mass.
Columns and labels:
Rattus norvegicus [1] = test: Antialzheimer activity in Sprague-Dawley rat assessed as amyloid beta 38 level in brain at 10 mg/kg, po at 2 hrs by ELISA relative to control; type: functional
Method in brief: (§1)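 Male Sprague-Dawley rats (180-220 g), fasted overnight, were given 10 mg/kg by gastric intubation as a 5 mg/mL suspension in 0.5% methocellulose. At 2, 4, 7 and 25 h, 50 μL CSF was taken from the cisterna magna under isoflurane, then brain was collected. Aβ37/38/40/42 were measured by MesoScale Discovery sandwich immunoassays. Results are mean % change versus T = 0 h, n = 5.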

Rattus norvegicus [2] = test: Antialzheimer activity in Sprague-Dawley rat assessed as amyloid beta 37 level in brain at 10 mg/kg, po at 25 hrs by ELISA relative to control; type: functional; method in brief: as §1
Rattus norvegicus [3] = test: Antialzheimer activity in Sprague-Dawley rat assessed as amyloid beta 37 level in CSF at 10 mg/kg, po at 2 hrs by ELISA relative to control; type: functional; method in brief: as §1
Rattus norvegicus [4] = test: Antialzheimer activity in Sprague-Dawley rat assessed as amyloid beta 37 level in brain at 10 mg/kg, po at 2 hrs by ELISA relative to control; type: functional; method in brief: as §1
[5] = Oral bioavailability in beagle dog at 5 mg/kg; type: ADME, organism-based, Canis lupus familiaris; settings: in vivo
[6] = Oral bioavailability in Sprague-Dawley rat at 10 mg/kg; type: ADME, organism-based; settings: in vivo
[7] = Drug uptake in CD1 mouse brain at 30 mg/kg, po at 8 hrs by LC-MS/MS analysis; type: ADME, organism-based; set-up: dose 30 mg/kg, route oral; settings: read-out: Drug uptake
Method in brief: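 Overnight-fasted male CD1 mice received one oral dose (10 or 30 mg/kg) in 20% Captisol. After sacrifice, the left brain hemisphere was stored at −18 °C. Compound level was quantified by a qualified LC-MS/MS method, alongside EDTA plasma spun at 1900g, 4 °C. n = 4 per time point.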

Mus musculus [8] = test: Inhibition of gamma-secretase in CD1 mouse assessed as total amyloid beta level in brain at 30 mg/kg, po at 8 hrs by ELISA relative to control; type: functional; set-up: scale not given: the % may be the effect or the level left
Method in brief: (§2)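 Fasted male CD1 SPF mice were dosed orally at 10 or 30 mg/kg in 20% Captisol. Right hemisphere was homogenized in 0.4% DEA/50 mM NaCl and the high-speed supernatant neutralized. Aβtotal ELISA used N-terminal JRF/rAβ/2 capture, biotinylated 4G8 and streptavidin-peroxidase, then a fluorogenic substrate (ex 320/em 420 nm). Standards spanned 10000–0.3 pg/mL. Values are % change vs T = 0 h, n = 4.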

Mus musculus [9] = test: Inhibition of gamma-secretase in CD1 mouse assessed as total amyloid beta level in brain at 30 mg/kg, po at 4 hrs by ELISA relative to control; type: functional; set-up: scale not given: the % may be the effect or the level left; method in brief: as §2
Mus musculus [10] = test: Antialzheimer activity in CD1 mouse assessed as amyloid beta 42 level in brain at 30 mg/kg, po at 8 hrs by ELISA relative to control; type: functional
Method in brief: (§3)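 Male CD1 SPF mice, fasted overnight, got a single oral dose of 10 or 30 mg/kg. At each time point the right brain hemisphere was homogenized in 0.4% DEA/50 mM NaCl with protease inhibitors and spun at 221300g for 50 min. The supernatant was neutralized with Tris-HCl pH 6.8. Aβ38 or Aβ42 was read by sandwich ELISA with a fluorogenic peroxidase substrate (ex 320/em 420 nm). Results are mean % change versus T = 0 h, n = 4.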

Mus musculus [11] = test: Antialzheimer activity in CD1 mouse assessed as amyloid beta 38 level in brain at 10 mg/kg, po at 24 hrs by ELISA relative to control; type: functional; method in brief: as §3
Mus musculus [12] = test: Antialzheimer activity in CD1 mouse assessed as amyloid beta 38 level in brain at 30 mg/kg, po at 4 hrs by ELISA relative to control; type: functional; method in brief: as §3
[13] = Inhibition of sodium channel site 2 at 10 uM
[14] = Thermodynamic solubility in fasted state simulated intestinal fluid; type: physicochemical; settings: read-out: Therm_solubility
Method in brief: (§4)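 Thermodynamic solubility was measured in pH 4.0 and pH 7.4 buffers, 0.01 N HCl, and fasted-state and fed-state simulated intestinal fluids (FaSSIF, FeSSIF). Results are in […].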

[15] = Thermodynamic solubility in buffer at pH 4; type: physicochemical; settings: read-out: Therm_solubility; method in brief: as §4
Cytochrome P450 3A4 = Cytochrome P450 3A4 (Homo sapiens, UniProt P08684); test: Inhibition of CYP3A4 in human liver microsomes using midazolam as substrate; type: ADME, Microsome
Cytochrome P450 3A4, sequence (P08684 whole entry): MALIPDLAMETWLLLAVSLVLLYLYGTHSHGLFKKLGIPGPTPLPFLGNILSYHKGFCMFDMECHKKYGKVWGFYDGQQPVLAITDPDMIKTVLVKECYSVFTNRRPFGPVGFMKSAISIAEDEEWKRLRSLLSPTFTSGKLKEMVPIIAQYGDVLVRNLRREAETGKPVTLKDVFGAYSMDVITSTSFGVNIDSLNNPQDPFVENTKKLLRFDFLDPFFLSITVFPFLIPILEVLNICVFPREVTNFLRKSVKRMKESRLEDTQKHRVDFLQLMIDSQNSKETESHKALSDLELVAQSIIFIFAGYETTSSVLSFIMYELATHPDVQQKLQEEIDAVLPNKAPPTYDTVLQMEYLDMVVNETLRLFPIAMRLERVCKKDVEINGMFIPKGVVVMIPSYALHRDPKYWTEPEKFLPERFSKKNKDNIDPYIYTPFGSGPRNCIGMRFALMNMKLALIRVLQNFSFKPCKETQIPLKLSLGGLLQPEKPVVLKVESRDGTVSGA

[16] = Lipophilicity, log P of the compound; type: physicochemical; settings: octanol/water
Mus musculus [17] = test: Antialzheimer activity in CD1 mouse assessed as reduction in amyloid beta 42 level in brain at 30 mg/kg, po at 4 hrs by ELISA relative to control; type: functional
Method in brief: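 Screening used fasted male CD1 mice dosed once orally at 30 mg/kg as a suspension in 20% Captisol in water. Mice were killed at 4 h. Aβ42 in the DEA-soluble hemisphere extract was measured by sandwich ELISA. Values are the mean of at least six animals, as % lowering versus untreated mice; a reduction above 20% counts as significant.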

Plasma = test: Plasma concentration in CD1 mouse at 10 mg/kg, po at 48 hrs by LC-MS/MS analysis; type: ADME, organism-based; set-up: dose 10 mg/kg, route oral; settings: in vivo, BLD = below limit of detection
Method in brief: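 Mice received a single 10 or 30 mg/kg oral dose. Plasma was sampled at several time points up to 48 h, with EDTA plasma obtained by centrifugation at 1900g, 10 min, 4 °C. Compound was quantified by LC-MS/MS, n = 4.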

[18] = Plasma concentration in Sprague-Dawley rat at 10 mg/kg, po at 25 hrs by LC-MS/MS analysis; type: ADME, organism-based; set-up: dose 10 mg/kg, route oral
Method in brief: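 Overnight-fasted male Sprague-Dawley rats (180–220 g) were given 10 mg/kg by gastric intubation of a 5 mg/mL suspension in 0.5% methocellulose. Blood was collected after decapitation at 2, 4, 7 and 25 h under isoflurane anaesthesia. Plasma compound was measured as in the mouse assay, n = 5.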

Rattus norvegicus [19] = test: Antialzheimer activity in Sprague-Dawley rat assessed as amyloid beta 42 level in CSF at 10 mg/kg, po at 25 hrs by ELISA relative to control; type: functional; method in brief: as §1
Rattus norvegicus [20] = test: Antialzheimer activity in Sprague-Dawley rat assessed as amyloid beta 42 level in brain at 10 mg/kg, po at 7 hrs by ELISA relative to control; type: functional; method in brief: as §1
Rattus norvegicus [21] = test: Antialzheimer activity in Sprague-Dawley rat assessed as amyloid beta 42 level in CSF at 10 mg/kg, po at 2 hrs by ELISA relative to control; type: functional; method in brief: as §1
Rattus norvegicus [22] = test: Antialzheimer activity in Sprague-Dawley rat assessed as amyloid beta 38 level in CSF at 10 mg/kg, po at 25 hrs by ELISA relative to control; type: functional; method in brief: as §1
Canis familiaris = test: Antialzheimer activity in beagle dog assessed as amyloid beta 40 level in cerebrospinal fluid at 20 mg/kg, po at 4 hrs by ELISA relative to control

COc1nc(Nc2cccc3c2nc(-c2ccc(F)cc2)n3C)ccc1-n1cnc(C)c1 gave an Activity (Rattus norvegicus [1]) of 149%, an Activity (Rattus norvegicus [2]) of 128% and an Activity (Rattus norvegicus [3]) of 735%. The Activity (Rattus norvegicus [4]) was 502%, the bioavailability [5] was 64% and the bioavailability [6] was 95%. For the same compound, the concentration at 8 h [7] was 12 µM, the Activity (Mus musculus [8]) was 83% and the Activity (Mus musculus [9]) was 98%. The Activity (Mus musculus [10]) was 29%, the Activity (Mus musculus [11]) was 83% and the Activity (Mus musculus [12]) was 165%. It also gave an inhibition [13] of 60%, a solubility thermodynamic [14] of 3 µg/mL (≈ 7 µM) and a solubility thermodynamic [15] of under 1 µg/mL. For the same compound, the IC50 (Cytochrome P450 3A4) was 8.7 µM, the logP [16] was 5.25 and the inhibition in vivo at 30 mg/kg (Mus musculus [17]) was 62%. The Cp (Plasma) was “BLD”, the concentration at 25 h [18] was 0.02 µM and the Activity (Rattus norvegicus [19]) was 89%. The Activity (Rattus norvegicus [20]) was 63%, the Activity (Rattus norvegicus [21]) was 65% and the Activity (Rattus norvegicus [22]) was 110%. The Activity (Canis familiaris) was 89%.
